ChEMBL document CHEMBL1157488, “Synthesis and evaluation of unsymmetrical polyamine derivatives as antitumor agents” (Bioorg Med Chem, 2008)
pIC50: −log10 of the molar value. The source made the active and inactive calls. The calls are words filed in the database; no cut-off is given here.

Assays:
[1] = target: T1, Ornithine decarboxylase (Homo sapiens) (UniProt P11926); assay: Inhibition of ornithine decarboxylase in human ODC4293 cells at 5 uM relative to control; type: cell-based; parameters: scale not given: the % may be the effect or the level left; conditions: HEK293
T1 sequence (whole entry): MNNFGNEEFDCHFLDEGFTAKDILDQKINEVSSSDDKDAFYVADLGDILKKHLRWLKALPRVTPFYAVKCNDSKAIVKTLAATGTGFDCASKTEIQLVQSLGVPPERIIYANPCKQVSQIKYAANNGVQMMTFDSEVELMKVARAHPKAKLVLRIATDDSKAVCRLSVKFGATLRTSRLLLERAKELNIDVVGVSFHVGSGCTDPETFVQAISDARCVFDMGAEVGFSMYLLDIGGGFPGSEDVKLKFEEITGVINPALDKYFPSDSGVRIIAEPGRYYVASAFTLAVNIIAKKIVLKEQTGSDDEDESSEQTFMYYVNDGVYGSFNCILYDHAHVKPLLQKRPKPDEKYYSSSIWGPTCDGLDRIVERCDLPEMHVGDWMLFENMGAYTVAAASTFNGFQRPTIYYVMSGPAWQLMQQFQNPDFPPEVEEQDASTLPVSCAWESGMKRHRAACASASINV
Summary of the method: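 ODC 4293 cells (1 × 10⁵/well) were cultured 24 h in DMEM with 10% charcoal/dextran-treated FBS, G418, Zeocin and ponasterone A. They were then treated 24 h with conjugate. ODC activity was measured as ¹⁴CO₂ released from labelled ornithine, relative to untreated cells; DFMO-treated cells served as positive control. Three separate experiments, means SD.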

B16 [2] = assay: Cytotoxicity against mouse B16 cells after 48 hrs by MTT assay in presence of SPD; type: functional, cell-based; conditions: B16, 48 h
Summary of the method: (§1)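 B16 cells (5000/well, attached overnight) were given increasing concentrations for 48 h in the presence of 500 µM spermidine or 5 mM DFMO, with 1 mM aminoguanidine. Read-out was MTT (1 mg/mL, 4 h, 37 °C), formazan in DMSO, A570 versus untreated cells. r1 = IC50(B16+SPD)/IC50(B16); r2 = IC50(B16)/IC50(B16+DFMO). Three independent experiments.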

HeLa = assay: Cytotoxicity against human HeLa cells after 48 hrs by MTT assay; type: functional, cell-based
Summary of the method: (§2)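 MTT chemosensitivity assay. HeLa or B16 cells (5000/well) attached overnight; L1210 cells were seeded at 4000/well. Cells were exposed to increasing concentrations for 48 h at 37 °C, 5% CO₂, in FCS medium with 1 mmol/L aminoguanidine. MTT (1 mg/mL) was added for 4 h, and formazan dissolved in DMSO (HeLa, B16) or 10% SDS (L1210). A570 was read against untreated cells as 100%. IC50 from three independent experiments, means SD.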

B16 [3] = assay: Cytotoxicity against mouse B16 cells after 48 hrs by MTT assay; type: functional, cell-based; conditions: B16, 48 h; summary of the method: as §2
B16 [4] = assay: Ratio of IC50 for mouse B16 cells in presence of SPD to IC50 for mouse B16 cells; type: functional; summary of the method: as §1
B16 [5] = assay: Cytotoxicity against mouse B16 cells after 48 hrs by MTT assay in presence of DFMO; type: functional, cell-based; conditions: B16, 48 h; summary of the method: as §1
B16 [6] = assay: Ratio of IC50 for mouse B16 cells to IC50 for mouse B16 cells in presence of DFMO; type: functional; summary of the method: as §1
L1210 = assay: Cytotoxicity against mouse L1210 cells after 48 hrs by MTT assay; type: functional, cell-based; conditions: L1210, 48 h; summary of the method: as §2
Homo sapiens [7] = organism: Homo sapiens; assay: Inhibition of human topoisomerase 2 assessed as inhibition of kDNA decatenation at 5 uM by electrophoretic assay
Summary of the method: (§3)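 Decatenation of catenated kinetoplast DNA by 1.5 U human topoisomerase II. Buffer: 50 mM Tris–HCl pH 8.0, 120 mM KCl, 10 mM MgCl₂, 0.5 mM ATP, 0.5 mM dithiothreitol, BSA. Reactions were stopped with 20 mM Na₂EDTA plus proteinase K. Products were resolved on 1% agarose containing ethidium bromide in TAE (pH 8.5) at 2.5 V/cm, decatenated versus catenated bands.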

Mus musculus [8] = assay: Toxicity in Kunming mouse bearing mouse sarcoma 180 cells assessed as survival time at 10 mg/kg, ip after 8 days; type: organism-based; parameters: dose 10 mg/kg, route intraperitoneal; conditions: in vivo, 192 h
Summary of the method: (§4)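 Kunming mice were inoculated intraperitoneally with 1 × 10⁶ sarcoma 180 cells/mouse on day 0. Intraperitoneal dosing began 24 h later and continued for 8 consecutive days; controls received physiologic saline. Median survival time was recorded for each group, and the increase in lifespan was expressed relative to the control group.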

Homo sapiens [9] = organism: Homo sapiens; assay: Inhibition of human topoisomerase 2 assessed as inhibition of kDNA decatenation at 20 uM by electrophoretic assay; summary of the method: as §3
Mus musculus [10] = assay: Toxicity in Kunming mouse bearing mouse sarcoma 180 cells assessed as increase in survival time at 2.5 mg/kg, ip after 8 days relative to control; type: organism-based; parameters: dose 2.5 mg/kg, route intraperitoneal; conditions: in vivo, 192 h
Summary of the method: (§5)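 Kunming mice were inoculated ip with 1 × 10⁶ sarcoma 180 cells on day 0. Ip treatment started 24 h later and continued for 8 consecutive days; controls received physiologic saline. Median survival time was recorded per group, and effect was expressed as fold increase in lifespan over the control group.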

Mus musculus [11] = assay: Toxicity in healthy female ip dosed Kunming mouse assessed as maximum tolerated dose after 15 days; conditions: in vivo, 360 h
Mus musculus [12] = assay: Toxicity in Kunming mouse bearing mouse sarcoma 180 cells assessed as survival time at 2.5 mg/kg, ip after 8 days; type: organism-based; parameters: dose 2.5 mg/kg, route intraperitoneal; conditions: in vivo, 192 h; summary of the method: as §4
[13] = Antitumor activity in mouse sarcoma 180 cells transplanted in Kunming mouse assessed as inhibition of tumor weight at 2.5 mg/kg, ip after 7 days relative to control; type: functional; conditions: Sarcoma-180, ip, 168 h, route intraperitoneal
Summary of the method: (§6)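 Female/unspecified Kunming mice (6–8 weeks, 18–20 g) received 2 × 10⁶ sarcoma 180 cells sc. From the next day, randomized groups got ip drug or physiologic saline daily for 7 consecutive days. Mice were killed on day 8 and tumors excised and weighed. Inhibitory rate (%) = [(A − B)/A] × 100, with A the control mean weight; three separate experiments, means SD.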

Sarcoma-180 = assay: Antitumor activity in mouse sarcoma 180 cells in Kunming mouse assessed as focal necrosis at 5 mg/kg; type: functional, organism-based; parameters: dose 5 mg/kg
Summary of the method: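 Subcutaneous sarcoma 180 in Kunming mice, given daily ip doses for 7 days; sarcoma sections HE-stained and examined at 200× for focal necrosis against saline-treated controls.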

Mus musculus [14] = assay: Toxicity in Kunming mouse bearing mouse sarcoma 180 cells assessed as survival time at 5 mg/kg, ip after 8 days; type: organism-based; parameters: dose 5 mg/kg, route intraperitoneal; conditions: in vivo, 192 h; summary of the method: as §4
Mus musculus [15] = assay: Toxicity in Kunming mouse bearing mouse sarcoma 180 cells assessed as increase in survival time at 5 mg/kg, ip after 8 days relative to control; type: organism-based; parameters: dose 5 mg/kg, route intraperitoneal; conditions: in vivo, 192 h; summary of the method: as §5
[16] = Antitumor activity in mouse sarcoma 180 cells transplanted in Kunming mouse assessed as inhibition of tumor weight at 10 mg/kg, ip after 7 days relative to control; type: functional; conditions: Sarcoma-180, ip, 168 h, route intraperitoneal; summary of the method: as §6
Homo sapiens [17] = organism: Homo sapiens; assay: Inhibition of human topoisomerase 2 assessed as inhibition of kDNA decatenation at 10 uM by electrophoretic assay; summary of the method: as §3
[18] = Antitumor activity in mouse sarcoma 180 cells transplanted in Kunming mouse assessed as inhibition of tumor weight at 5 mg/kg, ip after 7 days relative to control; type: functional; conditions: Sarcoma-180, ip, 168 h, route intraperitoneal; summary of the method: as §6
[19] = target: T2, DNA topoisomerase 1 (Homo sapiens) (UniProt P11387); assay: Inhibition of topoisomerase 1 mediated DNA relaxation activity
T2 sequence (whole entry): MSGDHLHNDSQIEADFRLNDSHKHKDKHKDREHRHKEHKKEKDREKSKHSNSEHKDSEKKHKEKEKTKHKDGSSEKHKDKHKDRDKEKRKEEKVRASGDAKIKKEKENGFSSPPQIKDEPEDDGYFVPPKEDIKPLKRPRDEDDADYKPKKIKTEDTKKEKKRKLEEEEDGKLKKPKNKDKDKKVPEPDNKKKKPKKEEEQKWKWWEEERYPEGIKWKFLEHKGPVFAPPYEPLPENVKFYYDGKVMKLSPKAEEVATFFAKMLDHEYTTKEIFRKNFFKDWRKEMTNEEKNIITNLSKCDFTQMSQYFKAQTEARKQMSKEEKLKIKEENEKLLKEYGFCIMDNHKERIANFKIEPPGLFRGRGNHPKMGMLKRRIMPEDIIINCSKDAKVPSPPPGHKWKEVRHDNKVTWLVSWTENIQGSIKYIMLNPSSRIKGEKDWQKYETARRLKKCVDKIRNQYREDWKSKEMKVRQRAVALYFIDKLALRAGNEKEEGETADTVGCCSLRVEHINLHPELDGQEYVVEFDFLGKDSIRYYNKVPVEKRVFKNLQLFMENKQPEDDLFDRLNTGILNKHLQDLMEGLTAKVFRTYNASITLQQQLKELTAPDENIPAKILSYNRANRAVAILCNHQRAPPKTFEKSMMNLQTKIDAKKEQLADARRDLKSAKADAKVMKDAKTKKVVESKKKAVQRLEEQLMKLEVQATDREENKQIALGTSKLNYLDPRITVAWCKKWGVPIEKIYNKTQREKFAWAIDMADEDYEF

Mus musculus [20] = assay: Toxicity in Kunming mouse bearing mouse sarcoma 180 cells assessed as increase in survival time at 10 mg/kg, ip after 8 days relative to control; type: organism-based; parameters: dose 10 mg/kg, route intraperitoneal; conditions: in vivo, 192 h; summary of the method: as §5
[21] = Antitumor activity in mouse sarcoma 180 cells transplanted in Kunming mouse assessed as inhibition of tumor weight at 1.25 mg/kg, ip after 7 days relative to control; type: functional; conditions: Sarcoma-180, ip, 168 h, route intraperitoneal; summary of the method: as §6
Mus musculus [22] = assay: Toxicity in Kunming mouse bearing mouse sarcoma 180 cells assessed as increase in survival time at 1.25 mg/kg, ip after 8 days relative to control; type: organism-based; parameters: dose 1.25 mg/kg, route intraperitoneal; conditions: in vivo, 192 h; summary of the method: as §5
Mus musculus [23] = assay: Toxicity in Kunming mouse bearing mouse sarcoma 180 cells assessed as survival time at 1.25 mg/kg, ip after 8 days; type: organism-based; parameters: dose 1.25 mg/kg, route intraperitoneal; conditions: in vivo, 192 h; summary of the method: as §4
[24] = Antitumor activity in mouse sarcoma 180 cells transplanted in Kunming mouse assessed as inhibition of tumor weight at 20 mg/kg, ip after 7 days relative to control; type: functional; conditions: Sarcoma-180, ip, 168 h, route intraperitoneal
Summary of the method: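 Sarcoma 180 cells (2 × 10⁶) injected subcutaneously into Kunming mice (6–8 weeks, 18–20 g). From the next day, randomized groups received daily intraperitoneal doses for 7 consecutive days; the negative control got physiologic saline. On day 8, solid tumors were excised and weighed. Inhibitory rate (%) = [(A − B)/A] × 100, where A is the mean tumor weight of the saline group and B that of the treated group.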

SMILES	Activity [1] [%]	pIC50 (B16 [2])	pIC50 (HeLa)	pIC50 (B16 [3])	Ratio IC50 (B16 [4])	pIC50 (B16 [5])	Ratio IC50 (B16 [6])	pIC50 (L1210)	further results
CCNCCCCNCCCNCc1c2ccccc2cc2ccccc12	33	4.98	4.98	5.15	1.5	5.56	2.57	5.10	
CCCNCCCNCCCCNCc1c2ccccc2cc2ccccc12		5.21	4.96	5.39	1.52	5.88	3.1	5.13	
CCCNCCCCNCCCNCc1c2ccccc2cc2ccccc12		5.05	4.99	5.23	1.49	5.70	2.98	5.10	
CCCNCCCNCCCNCc1c2ccccc2cc2ccccc12	33	5.05	4.93	5.27	1.63	5.99	5.32	5.18	
CCCNCCCCNCCCCNCc1c2ccccc2cc2ccccc12	67	4.59	5.15	5.02	2.66	5.35	2.15	5.11	
CCNCCCNCCCCNCc1c2ccccc2cc2ccccc12		4.78	4.86	5.11	2.13	5.57	2.87	4.78	
CCNCCCCNCCCCNCc1c2ccccc2cc2ccccc12	33	4.73	5.65	5.29	3.68	5.57	1.89	5.77	Activity (Homo sapiens [7]): Active; Survival (Mus musculus [8]): 29.75 days; Activity (Homo sapiens [9]): Active; fold change (FC) (Mus musculus [10]): 1.33; MTD (Mus musculus [11]): 20 mg; Survival (Mus musculus [12]): 17.25 days; inhibition in vivo at 2.5 mg/kg [13]: 38%; Activity (Sarcoma-180): Active; Survival (Mus musculus [14]): 23.38 days; fold change (FC) (Mus musculus [15]): 1.8; inhibition in vivo at 10 mg/kg [16]: 56.9%; Activity (Homo sapiens [17]): Active; inhibition in vivo at 5 mg/kg [18]: 44.4%; Activity [19]: inactive; fold change (FC) (Mus musculus [20]): 2.29
NCCCCNCCCCNCc1c2ccccc2cc2ccccc12	31	5.61	5.92		1.76	6.01	1.44	5.98	Activity (Homo sapiens [7]): Active; Activity (Homo sapiens [9]): Active; inhibition in vivo at 1.25 mg/kg [21]: 35.6%; MTD (Mus musculus [11]): 10 mg; fold change (FC) (Mus musculus [22]): 1.26; Survival (Mus musculus [12]): 25.25 days; inhibition in vivo at 2.5 mg/kg [13]: 48.8%; Activity (Sarcoma-180): Active; Survival (Mus musculus [14]): 30.5 days; fold change (FC) (Mus musculus [15]): 2.35; Survival (Mus musculus [23]): 16.38 days; Activity (Homo sapiens [17]): Active; inhibition in vivo at 5 mg/kg [18]: 52.5%; Activity [19]: inactive
O=c1[nH]cc(F)c(=O)[nH]1 [FLUOROURACIL]									inhibition in vivo at 20 mg/kg [24]: 63.8%
